FN deposit inh – fibronectin deposition inhibition; AH1F fibroblasts, Alexa488-fibronectin deposition fluorescence, overnight; inhibition, % at 12.6 µM; 350,000 compounds, 0.086% hits;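 active = mean inhibition across replicates of 30% or more, regardless of how many single replicates reach that level; inconclusive = mean under 30% yet at least half of replicates reach 30%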
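Material – AH1F fibroblast monolayer, labelled fibronectin deposition · Reagent – labelled fibronectin 24 nM · Timing – 1 h adhesion, overnight exposure · Measured by – fluorescence at 485 nm excitation, 525 nm emission · Read-out – inhibition of fibronectin deposition signal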
E-selectin induc – E-selectin induction on HUVECs. activation, % at 7.58 µM. HUVEC E-selectin immunofluorescence imaging; normalized: neutral wells 0, TNF-alpha wells 100. 260,000 compounds, 0.37% hits;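 active = mean E-selectin-positive cell signal at least 10% of the positive control, reached in at least 60% of replicates, without over 20% cell loss; inconclusive = no rule given, readout overlaps actives, possibly toxicity-flagged; inactive = the rest, including those meeting only one limit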
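System: HUVEC / Compound: single concentration / Signal: immunofluorescence imaging / Read-out: percent E-selectin-positive cells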
SIRT5 block – sirtuin-5 (human) deacylase inhibition; inhibition, % at 15 µM; Purified SirT5, succinyl-peptide AMC, trypsin-coupled fluorescence; 330,000 compounds, 1.1% hits; AID 652115; Q9NXA8; in the data active = inhibition above about 15%; inconclusive = no clear call, values can overlap the other calls
Target sequence (Q9NXA8 whole entry, looked up): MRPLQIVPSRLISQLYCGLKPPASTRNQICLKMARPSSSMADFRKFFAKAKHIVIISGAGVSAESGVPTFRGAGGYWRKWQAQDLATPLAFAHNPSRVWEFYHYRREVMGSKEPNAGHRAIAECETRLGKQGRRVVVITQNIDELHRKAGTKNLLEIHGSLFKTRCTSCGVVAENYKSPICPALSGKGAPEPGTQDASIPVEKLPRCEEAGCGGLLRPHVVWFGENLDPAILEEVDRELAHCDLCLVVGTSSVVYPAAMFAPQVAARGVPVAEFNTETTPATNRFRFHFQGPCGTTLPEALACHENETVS
rRNA inh HTS – inhibits bacterial ribosomal RNA function over humanized ribosomes; E. coli WT GFP vs humanized-ribosome RFP mutants, fluorescence, 24 h; stronger effect = lower value; DMSO median 0, no signal -100; GFP signal change (wild-type ribosome), % (concentration not given with the values); 350,000 compounds, 1.6% hits; AID 720706;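 active = significant combined selectivity score with lowered wild-type GFP, culture density cut under 30%, mutant RFP and density less affected; inactive = any of these conditions unmet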
FGF22 binding – shifts melting point of recombinant human FGF22. Q9HCT0. recombinant FGF22 thermal shift, SYPRO orange fluorescence; percent of sucrose octasulfate shift, DMSO zero. activity (Tm shift, normalised), % at 9.99 µM. 340,000 compounds, 1.5% hits;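 active = mean Tm shift, scaled 0 neutral to 100 positive control, at about 1.3% or above, every replicate too, limit read from the data; inconclusive = no clear call, values can overlap the other calls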
Target sequence (Q9HCT0 whole entry, looked up): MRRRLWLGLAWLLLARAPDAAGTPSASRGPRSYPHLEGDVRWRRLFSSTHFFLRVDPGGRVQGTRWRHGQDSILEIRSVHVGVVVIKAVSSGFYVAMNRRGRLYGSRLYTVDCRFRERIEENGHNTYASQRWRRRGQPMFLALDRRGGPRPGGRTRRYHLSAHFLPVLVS
Statin myotox sup – suppressors of simvastatin-induced myotoxicity in C2C12 myotubes; ATP luminescence, 48 h; scaled: DMSO 0, geranylgeraniol control 100; rescue of ATP level, % at 7.49 µM; 330,000 compounds, 0.78% hits; AID 602340;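 active = mean ATP rescue above about 67%, or every replicate alone reaching that limit, limit read from the data, passing the limit was not always enough; inconclusive = no clear call, values can overlap the other calls; inactive = mean under the limit and some replicate under it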;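 also: myotubes were challenged with 10 µM simvastatin during compound exposure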
Of the large screens only hits and unclear results are named; the others gave an inactive call. This is a sample that favours compounds with a hit; in the whole collection about 4% have one here.

O=C(C[C@@H]1CC[C@H]2[C@@H](COC[C@H](O)CN2C(=O)c2ccc(F)cc2)O1)Nc1ccc(-c2ccccc2)cc1	E-selectin induc 38.0
O=C(CN1CCCC1)Nc1ccccc1Sc1ccc(Cl)cc1	rRNA inh HTS -42
COc1ccccc1S(=O)(=O)N[C@@H]1CC[C@@H](CC(=O)NCc2cc(F)cc(F)c2)O[C@@H]1CO	none (no result: FN deposit inh, Statin myotox sup)
Cc1ccc(S(=O)(=O)N[C@H]2CC[C@@H](CCNC(=O)C3CCCCC3)O[C@H]2CO)cc1	none (no result: FN deposit inh)
COc1cccc(-c2cc(C(=O)NCC3CCCO3)c3cc(Br)cc(C)c3n2)c1 (centres undefined)	SIRT5 block 17.3
CCNC(=O)N(C)C[C@H]1N[C@@](C)(C(=O)OC)[C@H]2C(=O)N(C)C(=O)[C@@H]12	none (no result: E-selectin induc)
O=C(NCc1ccc(F)cc1)c1cccnc1C(=O)O	E-selectin induc inconclusive, SIRT5 block 23
COc1ccc(C(C(=O)NC(C)(C)C)N(CCc2ccccc2)C(=O)CCC(=O)Nc2cc(C)on2)cc1 (centres undefined)	none (no result: E-selectin induc)
CCc1nnc(NS(=O)(=O)c2ccc(NC(=O)/C=C/c3ccccc3Cl)cc2)s1	FGF22 binding 1.8 (no result: Statin myotox sup)
CCOC(=O)C1CCCN(C(=O)c2cc3c(-c4cccc(OC)c4)nn(C)c3s2)C1 (centres undefined)	Statin myotox sup 96 (no result: FN deposit inh, E-selectin induc, SIRT5 block, rRNA inh HTS, FGF22 binding)
N#Cc1c(-c2ccccc2)nc(SCC(=O)N2c3ccccc3Sc3ccccc32)[nH]c1=O	none (no result: Statin myotox sup)
CN(C)Cc1cc(C(C)(C)c2ccccc2)ccc1O	FGF22 binding 43 (no result: SIRT5 block)
CCOC(=O)c1c(NC(C)=O)sc(/C(C)=N/Nc2ccc(C(=O)O)cc2)c1C	rRNA inh HTS -17.1
Cc1ccc(-c2csc3ncnc(NS(=O)(=O)c4ccc(Cl)cc4)c23)cc1	none
C[C@H](CO)N1C[C@H](C)[C@H](CN(C)CC2CC2)Oc2cc(C#Cc3ccc(F)cc3)ccc2S1(=O)=O	SIRT5 block 16.9 (no result: FGF22 binding)
COc1ccc(NC(=O)COc2ccc(/C=N/NC(=O)c3cccnc3)cc2OC)cc1	none (no result: FN deposit inh, E-selectin induc, Statin myotox sup)
C[C@@H]1CN([C@@H](C)CO)C(=O)c2cccc(NC(=O)Nc3ccc4c(c3)OCO4)c2O[C@@H]1CN(C)S(=O)(=O)c1ccc(Cl)cc1	none (no result: FN deposit inh)
Cc1cc(N/N=C/c2cccc(Cl)c2)nc(NCc2ccccc2)n1	none (no result: E-selectin induc, SIRT5 block, rRNA inh HTS, FGF22 binding)
O=C(C1CCCC1)N1CC2(C1)[C@H](c1ccccc1)[C@@H](CO)N2Cc1ccc(Cl)cc1	SIRT5 block 31 (no result: FGF22 binding, Statin myotox sup)
O=C1/C(=C/c2cccs2)COc2ccccc21	none (no result: E-selectin induc, Statin myotox sup)
Nc1c(C=C2C=CC(=O)C=C2)c(=O)nc2sc(CC(=O)N3CCCCC3)nn12	SIRT5 block 40
O=C(CSc1nc2ccccc2o1)Nc1nc2ccccc2s1	none (no result: FN deposit inh, E-selectin induc, SIRT5 block, rRNA inh HTS, FGF22 binding)
CN1c2ccccc2Oc2nnc(Cl)cc21	none (no result: E-selectin induc, Statin myotox sup)
Cc1cccn2c(=O)c(C=NCCO)c(Nc3ccc(Cl)cc3)nc12	FGF22 binding 43.8 (no result: E-selectin induc, Statin myotox sup)
O=C(Nc1nnc(S(=O)(=O)N2CCCCCC2)s1)c1ccc(Cl)cc1	none (no result: E-selectin induc)
O=C(/C=C/c1cn(-c2ccccc2)nc1-c1cccs1)NCCN1CCOCC1	rRNA inh HTS -30
CCOc1ccc(NC(=S)NCc2cccnc2)cc1	rRNA inh HTS -20
O=C(Cc1ccccc1)N[C@H]1C=C[C@@H](CC(=O)N2CCOCC2)O[C@H]1CO	none
CNC[C@@H]1Oc2c(N)cccc2C(=O)N([C@H](C)CO)C[C@H]1C	none
CCOc1ccc(CN(C)CC(=O)NCc2ccccc2Cl)cc1	rRNA inh HTS -28 (no result: Statin myotox sup)
CN1C(=O)C2C3c4ccccc4C(c4ccccc43)[C@@H]2C1=O (some centres undefined)	none
Cc1cccc(NC(=O)Nc2ccc3c(c2)C(=O)N(C)[C@@H]2CC[C@@H](CC(=O)NCc4ccccc4Cl)O[C@@H]2CO3)c1	none
O=C(CSc1nc2[nH]ncc2c(=O)[nH]1)Nc1ccc(OC(F)(F)F)cc1	FGF22 binding 14 (no result: Statin myotox sup)

Screening results: PubChem BioAssay, Broad Institute
